Holding throughout (format): functional, cell-based
The subject of one test is HeLa. Description: Antiproliferative activity against human HeLa cells after 72 hrs by MTT assay. In outline:
(§1)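 Cells seeded at 8000 per well in 96-well plates, exposed to compound for 72 h. MTT added at 0.5 mg/mL final and incubated 4 h. Formazan dissolved in DMSO, absorbance read at 570 nm. IC50 is the concentration giving 50% reduction in cell growth, reported as the mean of three repeated experiments.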
On the technique in general: Tetrazolium assays rely on reduction of a dye to a coloured formazan, in cell work by metabolically active cells.

Test [1] can be described thus: Antiproliferative activity against human LM7 cells after 72 hrs by MTT assay. The settings on record: LM7, 72 h. The procedure, abridged: as §1
Test [2] in a line: Antiproliferative activity against human MDA-MB-435S cells after 72 hrs by MTT assay. The procedure, abridged:
as §1

Another test concerns SW480. The test can be described thus: Antiproliferative activity against human SW480 cells after 72 hrs by MTT assay. The settings on record: SW480, 72 h. The procedure, abridged: as §1
The next test has as its system HEp-2. Description: Antiproliferative activity against human Hep2 cells after 72 hrs by MTT assay. The settings on record: HEp-2, 72 h. In outline: as §1
A further test concerns MCF7. The test can be described thus: Antiproliferative activity against human MCF7 cells after 72 hrs by MTT assay. As to conditions: MCF7, 72 h. In outline:
as §1

For the compound `O=c1cc(CSC(=S)N2CCN(c3ccccc3)CC2)oc2ccc(Cl)cc12`, the half-inhibitory concentration (IC50) (in general, the midpoint of a concentration-inhibition curve) with HeLa was 25.9 µM; in test [1], 15.9 µM; in test [2] it was 18.6 µM; in the test with SW480, 21.2 µM; in the test on HEp-2 it was 15.9 µM; with MCF7 it was more than 25 µM.
For `O=c1c(CSC(=S)N2CCOCC2)coc2ccccc12`, the IC50 was 12 µM in test [1]; 3.9 µM in test [2]; 5.9 µM with SW480; 4.4 µM in the test on HEp-2; 4 µM with MCF7.
Consider `Cc1ccc2occ(CSC(=S)N3CCCCC3)c(=O)c2c1`, for which the half-maximal inhibitory concentration (IC50) was more than 25 µM in the test on HeLa; 5.1 µM in test [1]; 1.7 µM in test [2]; more than 25 µM with SW480; 0.9 µM in the test with HEp-2; 0.8 µM with MCF7.
For `COc1ccc2c(=O)cc(CSC(=S)N3CCCCC3)oc2c1`, the IC50 was 11.9 µM in the test on HeLa; 5 µM in test [1]; 1.5 µM in test [2]; 2.3 µM with SW480; 1.5 µM in the test with HEp-2; 10 µM in the test on MCF7.
For `O=c1cc(CSC(=S)N2CCCC2)oc2ccc(Cl)cc12`, the IC50 was more than 40 µM in the test with HeLa; more than 25 µM in test [1]; more than 25 µM in test [2]; more than 25 µM in the test with SW480; more than 40 µM with HEp-2; more than 25 µM in the test with MCF7.
For `COc1ccc2c(=O)cc(CSC(=S)N3CCOCC3)oc2c1`, the IC50 in the test on HeLa was more than 25 µM; in test [1] it was 11 µM; in test [2], 3.4 µM; in the test with SW480 it was 3.1 µM; with HEp-2 it was 3 µM; with MCF7, more than 25 µM.
Take `O=c1c(SC(=S)N2CCCC2)coc2ccc(Cl)cc12`: the IC50 in the test on HeLa was 16.3 µM; in test [1] it was 24.6 µM; in test [2], 24 µM; in the test on SW480, more than 25 µM; in the test on HEp-2, 26 µM; in the test with MCF7 it was more than 25 µM.
Consider `O=c1cc(CSC(=S)N2CCCCC2)oc2ccc(Cl)cc12`, for which the IC50 with HeLa was more than 25 µM; in test [1], 13.8 µM; in test [2], 3 µM; with SW480, 2.5 µM; in the test with HEp-2, 1.6 µM; in the test with MCF7 it was more than 25 µM.
Take `O=c1c(CSC(=S)N2CCN(C(c3ccc(F)cc3)c3ccc(F)cc3)CC2)coc2ccccc12`: the concentration for half-maximal inhibition (IC50) is more than 25 µM in the test on HeLa; more than 25 µM in test [1]; more than 40 µM in test [2]; more than 40 µM in the test with SW480; 9.6 µM in the test on HEp-2; more than 30 µM in the test with MCF7.
On to `COc1ccc2c(=O)c(CSC(=S)N3CCCC3)coc2c1`, for which the IC50 came out at 12.1 µM in the test with HeLa; 6 µM in test [1]; 1.8 µM in test [2]; 4.8 µM with SW480; 3.1 µM in the test with HEp-2; 34.1 µM in the test on MCF7.
`O=c1cc(CSC(=S)N2CCCC2)oc2ccccc12`: the IC50 with HeLa was 23.1 µM; in test [1], 40 µM; in test [2], more than 30 µM; in the test on SW480, 23.4 µM; with HEp-2, 9.1 µM; in the test with MCF7 it was 35.8 µM.
For the compound `O=c1c(CSC(=S)N2CCCCC2)coc2ccccc12`, the IC50 came to 2.3 µM with HeLa; 4.6 µM in test [1]; 0.47 µM in test [2]; 1.2 µM with SW480; 0.39 µM in the test with HEp-2; 1.7 µM with MCF7.
For the compound `O=c1cc(CSC(=S)N2CCOCC2)oc2ccc(Cl)cc12`, the IC50 in the test with HeLa was 33.3 µM; in test [1], more than 25 µM; in test [2], more than 25 µM; in the test with SW480 it was more than 25 µM; with HEp-2, 20.6 µM; in the test with MCF7, more than 25 µM.
Take `CN1CCN(C(=S)SCc2coc3ccccc3c2=O)CC1`: the half-inhibitory concentration (IC50) stood at 5.9 µM in the test on HeLa; 17.6 µM in test [1]; 2.2 µM in test [2]; 2.4 µM in the test on HEp-2; 22.9 µM in the test on MCF7.
Regarding `CC(C)N(C(=S)SCc1cc(=O)c2ccccc2o1)C(C)C`, the IC50 in test [1] is more than 25 µM; in test [2] it was more than 40 µM; with SW480, more than 40 µM; in the test with HEp-2, 13.6 µM; with MCF7, 31.7 µM.
On to `CC(C)N(C(=S)SCc1oc2ccccc2c(=O)c1Cl)C(C)C`, for which the IC50 is more than 40 µM in the test with HeLa; more than 40 µM in test [1]; 23.6 µM in test [2]; 18.1 µM with SW480; 20 µM in the test with HEp-2; more than 40 µM in the test with MCF7.
Consider `CC(C)N(C(=S)SCc1cc(=O)c2cc(Cl)ccc2o1)C(C)C`, for which the IC50 was more than 30 µM in the test with HeLa; more than 30 µM in test [1]; more than 25 µM in test [2]; more than 25 µM with SW480; 22.7 µM in the test on HEp-2; more than 25 µM with MCF7.
Take `CCN(CC)C(=S)SCc1cc(=O)c2cc(Cl)ccc2o1`: the IC50 in the test with HeLa was 8.7 µM; in test [1] it was 8.8 µM; in test [2], 23.5 µM; with SW480, more than 25 µM; in the test on HEp-2, 8.8 µM; with MCF7, more than 25 µM.
Take `CC(C)N(C(=S)SCc1coc2ccc(Cl)cc2c1=O)C(C)C`: the IC50 in the test with HeLa was more than 25 µM; in test [1], more than 25 µM; in test [2], more than 25 µM; in the test with SW480 it was more than 25 µM; with HEp-2, 4.2 µM.
As to `Cc1ccc2occ(CSC(=S)N3CCCC3)c(=O)c2c1`, the IC50 turned out to be 4.4 µM in the test on HeLa; 3.4 µM in test [1]; 1.9 µM in test [2]; 5.9 µM with SW480; 3.6 µM in the test with HEp-2; 41.4 µM with MCF7.
With `CC(C)N(C(=S)SCc1coc2ccccc2c1=O)C(C)C`, the IC50 with HeLa was more than 30 µM; in test [1], 21.9 µM; in test [2] it was 7.9 µM; in the test with SW480, 6.8 µM; in the test on HEp-2, 3 µM; in the test with MCF7, more than 30 µM.
Turning to `CCOC(=O)c1cc(=O)c2cc(CSC(=S)N3CCCC3)ccc2o1`, the IC50 in the test with HeLa was 6.6 µM; in test [1], 18 µM; in test [2], 3.4 µM; in the test with SW480 it was more than 25 µM; in the test with HEp-2, 8.9 µM; in the test with MCF7, more than 25 µM.
Consider `O=c1c(Cl)c(CSC(=S)N2CCCC2)oc2ccccc12`, for which the IC50 in the test on HeLa was determined as 0.7 µM; in test [1] it was 1.9 µM; in test [2] it was 1.8 µM; with SW480 it was 1.4 µM; with HEp-2, 0.6 µM; in the test on MCF7, 2.3 µM.
As to `O=c1c(SC(=S)N2CCCCC2)coc2ccccc12`, the IC50 in the test with HeLa came out at 9 µM; in test [1] it was 7.8 µM; in test [2] it was 17.4 µM; with SW480, 16.3 µM; in the test on HEp-2, 5.8 µM.
On to `CCOC(=O)c1cc(=O)c2cc(CSC(=S)N(C)c3ccccc3)ccc2o1`, for which the IC50 was 18.1 µM with HeLa; more than 25 µM in test [1]; 13.5 µM in test [2]; more than 25 µM in the test on SW480; more than 25 µM with MCF7.
For `COc1ccc2c(=O)c(CSC(=S)N3CCOCC3)coc2c1`, the IC50 in the test with HeLa is 9.5 µM; in test [1], more than 40 µM; in test [2], more than 40 µM; with SW480, 7.1 µM; in the test with HEp-2, 4.8 µM; in the test on MCF7 it was 11.8 µM.
With `COc1ccc2c(=O)cc(CSC(=S)N(C(C)C)C(C)C)oc2c1`, the half-maximal inhibitory concentration (IC50) in the test on HeLa is more than 25 µM; in test [1], 19.1 µM; in test [2], 22.1 µM; in the test with SW480 it was 7.2 µM; with HEp-2, 7.6 µM; in the test on MCF7, more than 25 µM.
For the compound `Cc1ccc2occ(CSC(=S)N3CCOCC3)c(=O)c2c1`, the IC50 with HeLa stood at 6.1 µM; in test [1], 14.3 µM; in test [2], 5.5 µM; in the test on SW480 it was 3.8 µM; in the test on HEp-2, 4 µM; with MCF7, 20.7 µM.
Turning to `CCOC(=O)c1cc(=O)c2cc(CSC(=S)N3CCOCC3)ccc2o1`, the IC50 (in the test with HeLa; in test [1]; in test [2]; with SW480; in the test on HEp-2; in the test on MCF7) was more than 25 µM in each case.
With `O=c1c(CSC(=S)N2CCCC2)coc2ccc(Cl)cc12`, the IC50 with HeLa came to 1.3 µM; in test [1] it was 2.6 µM; in test [2] it was 6.4 µM; in the test with SW480, 7.8 µM; in the test with HEp-2 it was 2.1 µM; with MCF7, 0.6 µM.
Regarding `CN(C(=S)SCc1coc2ccccc2c1=O)c1ccccc1`, the IC50 (in the test with HeLa; in test [1]; in test [2]; in the test on SW480; in the test on HEp-2; with MCF7) was more than 25 µM each time.
As to `O=c1cc(CSC(=S)N2CCOCC2)oc2ccccc12`, the IC50 with HeLa was 35.6 µM; in test [1] it was 25.2 µM; in test [2], 22.2 µM; with SW480, 24.4 µM; in the test on HEp-2 it was more than 25 µM; with MCF7, 21 µM.
In the case of `CCOC(=O)c1cc(=O)c2cc(CSC(=S)N(C(C)C)C(C)C)ccc2o1`, the IC50 in the test on HeLa was more than 25 µM; in test [1] it was more than 25 µM; in test [2], 8.1 µM; with SW480, more than 25 µM; in the test with HEp-2 it was 15.9 µM; with MCF7, more than 25 µM.
Take `O=c1c(Cl)c(CSC(=S)N2CCOCC2)oc2ccccc12`: the IC50 in the test on HeLa came out at 4.5 µM; in test [1], 19.2 µM; in test [2], 4.1 µM; in the test on SW480, 1.8 µM; in the test on HEp-2, 9 µM; in the test on MCF7, 11.1 µM.
Regarding `O=c1c(SC(=S)N2CCCC2)coc2ccccc12`, the IC50 with HeLa is 3.8 µM; in test [2], 1.9 µM; with SW480 it was more than 25 µM; with HEp-2, 7.4 µM; with MCF7, 12.2 µM.
